Bioassay records deposited in PubChem BioAssay by several laboratories.
An excerpt weighted towards active compounds, which were near 1.5% of everything screened.
LANA-H2B inh: blockers of LANA interaction with H2A/H2B – biochemical, FP readout, HTS, primary screen. inhibition, % (concentration not given with the values). Protein LANA1 (Human herpesvirus 8 type P (isolate GK18)), Q9QR71. cell-free LANA-H2A/H2B peptide, fluorescence polarization. actives 0.6% (n = 320,000); in the data active = inhibition mostly above about 10%, no sharp cut-off; inactive = mostly below about 6.7%
HNF4A DNA FP: change in binding of human HNF4A to DNA, primary screen, biochemical, fluorescence polarization, FITC-DNA | actives 0.3% (n = 360,000) | 1 h | activity change, % at 10 µM | Hepatocyte nuclear factor 4-alpha (Homo sapiens), P41235; in the data active = activity change above about 30%, passing the limit was not always enough
EBNA-1 inhibitor: EBNA-1 DNA-binding inhibitors, primary screen, biochemical, fluorescence polarization. inhibition, % at 14.8 µM. actives 0.34% (n = 300,000); in the data active = inhibition above about 28%
A1 inh: caspase 3/7 activation in MEF A1-2A-BIM cells, primary screen, A1 inhibitor project, cell-based, luminescence, HTS; Caspase-Glo 3/7 luminescence, 3 h; percent of clofoctol response, vehicle zero; caspase activation, % (no concentration beside the values); actives 0.066% (n = 330,000); AID 2462, 2010;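 active = over half of replicate activation scores above 10%, or exactly half above 10 with the replicate mean above 10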
CSN inh: inhibitors of CSN-mediated cullin deneddylation, primary screen, biochemical, fluorescence polarization, uHTS; COP9 signalosome complex subunit 5 (Homo sapiens), Q92905; Purified CSN, SCF-Nedd8-OG deneddylation; inhibition, % at 12.5 µM; actives 0.38% (n = 360,000); AID 651999, 2013;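 active = pattern-corrected inhibition above about 35%, with an unprinted fluorescence ratio check between 0.5 and 1.5, limit read from the data, passing the limit was not always enough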;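 also: 0% = enzyme with substrate and 100% = substrate without enzyme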
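Detection – fluorescence polarization · System – HEK293T-derived human Csn5 enzyme · Controls – substrate-only high control, full reaction low control · Timing – 90 min, room temperature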
ZTA DNA inh: ZTA (EBV) inhibition in EBNA-1 counter-screen. P03206. ZTA-DNA binding, fluorescence polarization. inhibition, % at 11 µM. actives 0.15% (n = 320,000); in the data active = inhibition above about 33%
EBNA-1 confirm: EBNA-1 DNA-binding inhibitors, retest, confirmation, biochemical, fluorescence polarization, triplicate | AID 2292, 2010 | inhibition, % at 14.8 µM | shares compounds with EBNA-1 inhibitor | Recombinant EBNA-1 DBD, Cy5-DNA fluorescence polarization | actives 35% (n = 830);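 active = mean inhibition across replicates above a set limit taken from the earlier primary screen, cut at about 28% in these data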;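 also: plate controls were EBNA-1 protein with DMSO for no effect and wells lacking EBNA-1 for full effect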
ZTA DNA inh trip: EBV Zta DNA binding inhibitors, counter-screen for EBNA-1 inhibitor project, biochemical, fluorescence polarization, triplicate; 830 tested, under 10 active; inhibition, % at 11.1 µM; AID 2328, 2010; Zta-ZRE DNA binding, Cy5 fluorescence polarization; shares compounds with EBNA-1 inhibitor;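 active = mean inhibition over triplicates above a set limit taken from the primary EBNA-1 screen, cut at about 37% in these data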;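 also: purified full length Zta protein with Cy5 labeled ZRE DNA probe; 0% = Zta with DMSO and 100% = wells lacking Zta protein; inhibitors lower polarization by freeing the labeled DNA probe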
Starred values were filed as active, the others as inactive; u = inconclusive; x = no result given.

SMILES	LANA-H2B inh	HNF4A DNA FP	EBNA-1 inhibitor	A1 inh	CSN inh	ZTA DNA inh	EBNA-1 confirm	ZTA DNA inh trip
Cc1c(Cl)cccc1NC(=S)NC1CCN(C(C)C)CC1	-4	5	-7	0	6	3	x	x
CC(=O)Nc1ccc(NC(=O)Cc2sc(-c3cccnc3)nc2-c2ccc(C)cc2)cc1	1	1	54*	1	-1	4	52*	7
O=C(c1ccc2c(=O)n(Cc3ccco3)c(=S)[nH]c2c1)N1CCN(c2ccccc2)CC1	0	-2	40*	0	6	-27	-1	-1
Cc1ccn2cc(-c3cccc(S(=O)(=O)N4CCCC4)c3)nc2c1	-2	-5	10	-2	2	17	x	x
N#Cc1ccccc1OCC(=O)NCC(c1cccs1)N1CCOCC1 (stereo not drawn)	2	0	3	0	5	7	x	x
Cc1ccccc1C(=O)N1CCC(C(=O)NN2C(=O)NC3(CCC(C)CC3)C2=O)CC1 (stereo not drawn)	5	1	x	1	-2	2	x	x
O=C(CCC(=O)Nc1ccc(Br)cc1)N/N=C/c1ccc(F)cc1	3	0	34*	0	2	13	19	12
COC(=O)C1CSC(C(=O)OC)N1C(=O)Nc1ccccc1 (stereo not drawn)	4	-2	55*	0	-4	8	-10	-3
Cc1ccc(/C(N)=N/OC(=O)c2ccc3ccccc3c2)cc1	3	6	31*	0	-3	9	42*	11
Cc1ccc(C)c(S(=O)(=O)N2CCCOC2CNC(=O)C(=O)NCc2ccc3c(c2)OCO3)c1 (stereo not drawn)	-2	1	8	-1	2	-14	x	x
COc1ccc(C(NC(=O)/C=C\c2ccco2)c2ccc(OC)c(OC)c2)cc1 (stereo not drawn)	4	4	39*	u	10	-5	1	16
CCCCCC(=O)Nc1ccc(C2C(=O)c3ccccc3C2=O)cc1	-1	4	-1	-3	-1	10	x	x
CCC(C)NC(=O)c1ccc([N+](=O)[O-])c(Cl)c1 (stereo not drawn)	x	0	28*	0	-1	-6	-5	-3
COc1cc(C)ccc1OCc1cc(C(=O)N2CCC(c3ccc(F)cc3)C2)no1 (stereo not drawn)	1	1	31*	-6	1	-1	2	15
CCOC(=O)c1ccc(NC(=O)Cn2c(-c3nonc3N)nc3ccccc32)cc1	-1	3	31*	-1	17	27	32*	19
CCn1c(C)nc2cc(C(=O)N/N=C(\C)c3ccccc3O)ccc21	0	-1	-3	0	-2	3	x	x
Cc1n[nH]c2c([N+](=O)[O-])c(=O)[nH]c(=O)n12	x	1	x	x	2	x	x	x
Cc1cc(C=O)c(C)n1-c1cccc(C(=O)O)c1	-8	-9	-2	-1	9	-6	x	x
COc1ccccc1NS(=O)(=O)c1cccc(-n2c(O)c(C=Nc3ccccc3C(=O)O)c3ccccc3c2=O)c1	-1	-8	36*	0	4	10	21	6
C=CCN(Cc1cccc(OC)c1OC)C(=O)Oc1ccccc1	-2	-3	x	0	4	4	x	x
COc1ccc(O)c(CN2CC3CCC(CC3)C2)c1	x	2	x	x	-2	x	x	x
O=C(Nc1ccc2oc(-c3cccnc3)nc2c1)c1ccc2c(c1)OCCO2	-2	74	41*	0	26	4	0	13
O=C(NCCc1ccc(F)cc1)c1ccc2c(=O)n3c(nc2c1)CCC3	2	0	45*	0	-4	-12	-4	-5
COc1ccc(N(CCC(=O)O)S(=O)(=O)c2ccc(C)cc2C)cc1	2	2	1	0	-5	16	x	x
CCN(CC)c1ccc2cc(-c3nc4ccccc4n3C)c(=O)oc2c1	-3	9	-3	2	11	5	x	x
SMILES	LANA-H2B inh	HNF4A DNA FP	EBNA-1 inhibitor	A1 inh	CSN inh	ZTA DNA inh	EBNA-1 confirm	ZTA DNA inh trip
COc1ccc(/C=N/N2C(=O)CSC2=S)cc1	1	4	-8	0	0	-8	x	x
CC(=O)c1cc(C)ccc1OC(=O)c1cccc2nc(C)oc12	0	2	81*	-1	1	-1	-4	-7
CCOc1ccc2nc(SC3CC(=O)N(c4ccccc4)C3=O)sc2c1 (stereo not drawn)	2	3	33*	0	0	2	1	-1
O=c1oc(-c2ccccc2)cc2ccccc12	x	3	x	x	-3	x	x	x
Cc1cccc(C)c1NC(=O)C1(C)CN(S(C)(=O)=O)CC(=O)N1Cc1ccc2c(c1)OCO2 (stereo not drawn)	x	1	x	x	2	x	x	x
CN1CCN(NS(=O)(=O)c2ccc(Cl)cc2)CC1	-7	-2	0	0	-4	2	x	x
O=S(=O)(NC1CC1)c1ccc(S(=O)(=O)N2CCc3ccccc32)cc1	-5	-1	4	0	-2	6	x	x
C=CCn1c(SCC(=O)NCc2ccco2)nc2ccccc2c1=O	1	2	8	1	-14	11	x	x
O=C(Nc1ccc2c(c1)CCC2)c1cc(=O)[nH]c2ccccc12	0	3	51*	-1	-1	11	29*	-16
Cc1ccc(S(=O)(=O)/N=C(\N)Nc2nc(C)c3cc(C)c(C)cc3n2)cc1	-4	2	38*	-1	2	8	0	-12
O=C(O)COc1ccccc1/C=N/NC(=O)CSc1nnc(-c2ccc(Cl)cc2)n1C1CCCCC1	-8	-2	21	0	1	11	x	x
Cc1cc(C)c(NC(=O)CC(C)(C)C)c(Cl)c1	2	-2	-5	0	3	2	x	x
CS(=O)(=O)c1ccc(-c2cccc(NC(=O)c3ccc(Br)o3)c2)nn1	-5	0	38*	0	-1	-1	28*	-7
Cc1ccc(C)c(S(=O)(=O)N2CCCOC2CNC(=O)C(=O)NCCC2=CCCCC2)c1 (stereo not drawn)	-2	1	0	1	-11	19	x	x
